ChEMBL document CHEMBL2417539, “1-substituted (Dibenzo[b,d]thiophen-4-yl)-2-morpholino-4H-chromen-4-ones endowed with dual DNA-PK/PI3-K inhibitory activity” (J Med Chem, 2013)
Converted amounts (≈) assume the structure as drawn.

What was measured:
Cytochrome P450 2C19 = Cytochrome P450 2C19 (Homo sapiens, UniProt P33261); test: Inhibition of CYP2C19 (unknown origin); format: ADME
Cytochrome P450 2D6 = Cytochrome P450 2D6 (Homo sapiens, UniProt P10635); test: Inhibition of CYP2D6 (unknown origin); format: ADME
Sequence of Cytochrome P450 2D6 (P10635 whole entry, canonical isoform): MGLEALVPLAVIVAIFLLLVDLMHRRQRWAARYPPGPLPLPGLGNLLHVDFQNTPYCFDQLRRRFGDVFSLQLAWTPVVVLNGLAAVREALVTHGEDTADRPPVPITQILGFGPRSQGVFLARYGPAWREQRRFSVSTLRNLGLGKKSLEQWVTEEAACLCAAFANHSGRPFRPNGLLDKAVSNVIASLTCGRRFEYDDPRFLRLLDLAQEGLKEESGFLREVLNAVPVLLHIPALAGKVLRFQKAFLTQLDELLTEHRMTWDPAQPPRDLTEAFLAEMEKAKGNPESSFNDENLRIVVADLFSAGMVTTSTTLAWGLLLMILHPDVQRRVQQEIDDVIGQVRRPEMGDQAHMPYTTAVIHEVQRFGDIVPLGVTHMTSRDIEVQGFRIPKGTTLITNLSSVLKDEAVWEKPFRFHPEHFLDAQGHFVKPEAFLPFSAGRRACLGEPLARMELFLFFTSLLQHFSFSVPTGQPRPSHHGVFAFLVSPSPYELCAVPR

[1] = target: Phosphatidylinositol 4,5-bisphosphate 3-kinase catalytic subunit gamma isoform (Homo sapiens, UniProt P48736); test: Inhibition of PI-3K gamma (unknown origin)
[2] = Fraction unbound in human Plasma; format: ADME, cell-free
[3] = Lipophilicity, log D of the compound; format: physicochemical; details: octanol/water
[4] = Aqueous solubility of the compound at pH 7.4; format: physicochemical; details: buffer
[5] = target: T1, DNA-dependent protein kinase catalytic subunit (Homo sapiens, UniProt P78527); test: Inhibition of DNA-PK autophosphorylation at S2056 in human HeLa cells; format: cell-based
T1 sequence (P78527 whole entry): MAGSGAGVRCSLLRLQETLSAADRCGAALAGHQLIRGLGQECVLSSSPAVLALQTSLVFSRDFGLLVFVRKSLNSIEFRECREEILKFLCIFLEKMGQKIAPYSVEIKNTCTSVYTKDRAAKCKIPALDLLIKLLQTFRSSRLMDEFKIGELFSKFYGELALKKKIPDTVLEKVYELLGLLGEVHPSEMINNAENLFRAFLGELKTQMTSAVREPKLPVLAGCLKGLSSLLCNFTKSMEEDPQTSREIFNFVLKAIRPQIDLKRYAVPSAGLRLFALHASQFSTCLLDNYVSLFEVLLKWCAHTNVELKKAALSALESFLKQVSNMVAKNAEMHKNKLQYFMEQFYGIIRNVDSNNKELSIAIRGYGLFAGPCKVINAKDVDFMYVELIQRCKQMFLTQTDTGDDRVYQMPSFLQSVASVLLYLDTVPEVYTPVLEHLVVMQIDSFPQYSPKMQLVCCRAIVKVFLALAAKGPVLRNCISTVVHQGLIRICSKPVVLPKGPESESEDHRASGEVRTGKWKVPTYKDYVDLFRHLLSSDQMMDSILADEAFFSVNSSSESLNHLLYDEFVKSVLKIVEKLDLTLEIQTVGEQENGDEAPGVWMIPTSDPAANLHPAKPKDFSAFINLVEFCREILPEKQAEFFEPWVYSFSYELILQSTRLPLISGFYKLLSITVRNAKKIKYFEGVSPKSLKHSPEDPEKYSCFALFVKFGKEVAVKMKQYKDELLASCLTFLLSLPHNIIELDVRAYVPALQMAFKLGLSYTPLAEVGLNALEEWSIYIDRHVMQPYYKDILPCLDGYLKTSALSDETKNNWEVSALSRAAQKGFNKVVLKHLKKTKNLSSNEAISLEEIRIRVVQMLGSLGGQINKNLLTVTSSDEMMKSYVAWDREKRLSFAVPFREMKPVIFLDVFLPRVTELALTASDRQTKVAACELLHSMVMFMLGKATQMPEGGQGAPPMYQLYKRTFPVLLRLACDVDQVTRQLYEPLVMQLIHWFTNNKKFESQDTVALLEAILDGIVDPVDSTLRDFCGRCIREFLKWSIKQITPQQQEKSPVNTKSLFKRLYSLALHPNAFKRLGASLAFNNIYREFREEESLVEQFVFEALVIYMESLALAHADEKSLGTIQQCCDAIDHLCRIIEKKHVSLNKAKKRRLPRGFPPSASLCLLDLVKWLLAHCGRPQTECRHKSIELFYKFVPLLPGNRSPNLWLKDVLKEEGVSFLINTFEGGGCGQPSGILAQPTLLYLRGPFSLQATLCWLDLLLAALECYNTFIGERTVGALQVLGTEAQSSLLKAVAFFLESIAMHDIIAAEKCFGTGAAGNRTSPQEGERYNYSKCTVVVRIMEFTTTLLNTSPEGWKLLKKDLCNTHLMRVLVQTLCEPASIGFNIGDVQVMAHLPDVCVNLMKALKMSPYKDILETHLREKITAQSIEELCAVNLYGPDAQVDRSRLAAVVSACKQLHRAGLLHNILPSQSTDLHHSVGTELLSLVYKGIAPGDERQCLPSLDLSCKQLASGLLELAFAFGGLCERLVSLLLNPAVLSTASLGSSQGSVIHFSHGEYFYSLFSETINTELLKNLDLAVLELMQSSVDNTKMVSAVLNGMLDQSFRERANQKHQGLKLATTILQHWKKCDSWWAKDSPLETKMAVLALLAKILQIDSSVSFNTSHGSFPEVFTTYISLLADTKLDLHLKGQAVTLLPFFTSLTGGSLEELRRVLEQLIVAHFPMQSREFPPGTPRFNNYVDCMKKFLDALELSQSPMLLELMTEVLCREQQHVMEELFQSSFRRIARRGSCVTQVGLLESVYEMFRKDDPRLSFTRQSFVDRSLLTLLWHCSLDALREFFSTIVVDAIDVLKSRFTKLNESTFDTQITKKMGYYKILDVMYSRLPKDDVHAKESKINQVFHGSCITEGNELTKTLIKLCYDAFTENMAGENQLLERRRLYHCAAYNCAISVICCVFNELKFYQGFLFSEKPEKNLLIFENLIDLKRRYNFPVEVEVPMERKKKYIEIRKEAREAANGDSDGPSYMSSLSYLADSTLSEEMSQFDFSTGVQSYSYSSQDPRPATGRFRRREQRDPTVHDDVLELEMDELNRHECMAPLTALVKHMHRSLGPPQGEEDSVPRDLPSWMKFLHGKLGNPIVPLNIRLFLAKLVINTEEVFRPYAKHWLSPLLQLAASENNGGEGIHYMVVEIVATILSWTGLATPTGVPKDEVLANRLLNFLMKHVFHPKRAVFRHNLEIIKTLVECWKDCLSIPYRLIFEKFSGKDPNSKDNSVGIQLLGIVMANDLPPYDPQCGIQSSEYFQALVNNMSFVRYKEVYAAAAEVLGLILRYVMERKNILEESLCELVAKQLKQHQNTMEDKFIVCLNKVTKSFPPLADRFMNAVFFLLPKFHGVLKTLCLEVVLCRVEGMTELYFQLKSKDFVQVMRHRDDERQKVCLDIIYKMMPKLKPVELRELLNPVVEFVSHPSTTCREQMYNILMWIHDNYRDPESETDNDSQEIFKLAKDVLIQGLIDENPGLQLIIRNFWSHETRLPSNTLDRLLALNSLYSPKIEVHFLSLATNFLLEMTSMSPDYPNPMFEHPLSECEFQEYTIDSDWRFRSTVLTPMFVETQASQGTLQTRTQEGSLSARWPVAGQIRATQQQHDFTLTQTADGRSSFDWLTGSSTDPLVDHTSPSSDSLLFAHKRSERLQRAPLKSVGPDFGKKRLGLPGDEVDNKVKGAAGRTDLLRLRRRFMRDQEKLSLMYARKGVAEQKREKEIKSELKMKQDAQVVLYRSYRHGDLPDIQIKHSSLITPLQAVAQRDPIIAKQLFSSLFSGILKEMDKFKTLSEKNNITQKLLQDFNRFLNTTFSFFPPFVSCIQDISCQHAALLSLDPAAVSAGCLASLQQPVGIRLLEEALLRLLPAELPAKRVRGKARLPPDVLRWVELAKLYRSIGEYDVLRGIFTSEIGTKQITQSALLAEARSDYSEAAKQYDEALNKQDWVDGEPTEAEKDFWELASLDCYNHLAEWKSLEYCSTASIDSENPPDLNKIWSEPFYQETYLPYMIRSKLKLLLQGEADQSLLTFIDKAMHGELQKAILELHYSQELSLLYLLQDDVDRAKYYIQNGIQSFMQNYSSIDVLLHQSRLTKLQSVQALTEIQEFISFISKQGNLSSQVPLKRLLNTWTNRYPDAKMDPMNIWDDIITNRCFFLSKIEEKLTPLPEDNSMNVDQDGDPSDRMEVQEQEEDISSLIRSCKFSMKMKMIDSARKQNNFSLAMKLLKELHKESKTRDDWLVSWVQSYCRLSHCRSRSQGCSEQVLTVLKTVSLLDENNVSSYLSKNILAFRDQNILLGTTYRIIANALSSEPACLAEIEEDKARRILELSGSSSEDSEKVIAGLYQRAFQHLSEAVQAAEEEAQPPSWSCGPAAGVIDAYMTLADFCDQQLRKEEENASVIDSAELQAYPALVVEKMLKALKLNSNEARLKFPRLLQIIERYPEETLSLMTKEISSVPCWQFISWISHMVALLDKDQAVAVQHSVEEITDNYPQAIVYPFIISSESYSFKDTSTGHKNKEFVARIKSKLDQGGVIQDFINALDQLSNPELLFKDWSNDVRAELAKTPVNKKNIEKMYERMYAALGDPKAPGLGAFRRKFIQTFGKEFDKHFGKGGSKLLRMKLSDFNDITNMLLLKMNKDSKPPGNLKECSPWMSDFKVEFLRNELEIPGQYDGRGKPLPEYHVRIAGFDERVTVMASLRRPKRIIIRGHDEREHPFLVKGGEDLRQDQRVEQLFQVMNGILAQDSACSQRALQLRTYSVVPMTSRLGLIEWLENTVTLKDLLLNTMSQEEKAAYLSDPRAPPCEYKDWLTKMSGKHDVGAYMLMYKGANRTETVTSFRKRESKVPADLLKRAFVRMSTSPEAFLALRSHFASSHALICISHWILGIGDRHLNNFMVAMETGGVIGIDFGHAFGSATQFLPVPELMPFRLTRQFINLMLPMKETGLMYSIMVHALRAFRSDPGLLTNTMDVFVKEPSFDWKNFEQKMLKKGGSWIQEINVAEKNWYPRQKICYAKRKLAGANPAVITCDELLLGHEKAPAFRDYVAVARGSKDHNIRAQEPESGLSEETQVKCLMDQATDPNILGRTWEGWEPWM

Cytochrome P450 1A2 = target: T2, Cytochrome P450 1A2 (Homo sapiens, UniProt P05177); test: Inhibition of CYP1A2 (unknown origin); format: ADME
T2 sequence (P05177 whole entry): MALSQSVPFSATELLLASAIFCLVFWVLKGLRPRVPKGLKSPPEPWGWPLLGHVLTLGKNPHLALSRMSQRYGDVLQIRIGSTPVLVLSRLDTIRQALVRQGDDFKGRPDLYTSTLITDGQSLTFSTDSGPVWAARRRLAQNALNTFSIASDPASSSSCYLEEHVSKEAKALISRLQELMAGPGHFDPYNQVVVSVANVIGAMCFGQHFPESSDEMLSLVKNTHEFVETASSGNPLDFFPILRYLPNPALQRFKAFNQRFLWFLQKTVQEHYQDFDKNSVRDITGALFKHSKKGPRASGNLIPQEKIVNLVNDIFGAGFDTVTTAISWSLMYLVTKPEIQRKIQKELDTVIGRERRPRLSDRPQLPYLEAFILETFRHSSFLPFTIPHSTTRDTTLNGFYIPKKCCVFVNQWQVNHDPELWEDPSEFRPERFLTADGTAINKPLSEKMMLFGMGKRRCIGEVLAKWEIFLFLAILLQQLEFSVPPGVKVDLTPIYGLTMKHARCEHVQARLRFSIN

Cytochrome P450 2C9 = Cytochrome P450 2C9 (Homo sapiens, UniProt P11712); test: Inhibition of CYP2C9 (unknown origin); format: ADME
[6] = target: Serine-protein kinase ATM (Homo sapiens, UniProt Q13315); test: Inhibition of ATM (unknown origin)
HeLa [7] = test: Antiproliferative activity against human HeLa cells assessed as cell viability after 6 to 8 days by DMR clonogenic assay; format: cell-based
[8] = target: Aurora kinase B (Homo sapiens) (UniProt Q96GD4); test: Inhibition of Aurora kinase B (unknown origin); details: concentration not given here
[9] = target: T3, Phosphatidylinositol 4,5-bisphosphate 3-kinase catalytic subunit delta isoform (Homo sapiens, UniProt O00329); test: Inhibition of PI-3K delta (unknown origin)
T3 sequence (O00329 whole entry): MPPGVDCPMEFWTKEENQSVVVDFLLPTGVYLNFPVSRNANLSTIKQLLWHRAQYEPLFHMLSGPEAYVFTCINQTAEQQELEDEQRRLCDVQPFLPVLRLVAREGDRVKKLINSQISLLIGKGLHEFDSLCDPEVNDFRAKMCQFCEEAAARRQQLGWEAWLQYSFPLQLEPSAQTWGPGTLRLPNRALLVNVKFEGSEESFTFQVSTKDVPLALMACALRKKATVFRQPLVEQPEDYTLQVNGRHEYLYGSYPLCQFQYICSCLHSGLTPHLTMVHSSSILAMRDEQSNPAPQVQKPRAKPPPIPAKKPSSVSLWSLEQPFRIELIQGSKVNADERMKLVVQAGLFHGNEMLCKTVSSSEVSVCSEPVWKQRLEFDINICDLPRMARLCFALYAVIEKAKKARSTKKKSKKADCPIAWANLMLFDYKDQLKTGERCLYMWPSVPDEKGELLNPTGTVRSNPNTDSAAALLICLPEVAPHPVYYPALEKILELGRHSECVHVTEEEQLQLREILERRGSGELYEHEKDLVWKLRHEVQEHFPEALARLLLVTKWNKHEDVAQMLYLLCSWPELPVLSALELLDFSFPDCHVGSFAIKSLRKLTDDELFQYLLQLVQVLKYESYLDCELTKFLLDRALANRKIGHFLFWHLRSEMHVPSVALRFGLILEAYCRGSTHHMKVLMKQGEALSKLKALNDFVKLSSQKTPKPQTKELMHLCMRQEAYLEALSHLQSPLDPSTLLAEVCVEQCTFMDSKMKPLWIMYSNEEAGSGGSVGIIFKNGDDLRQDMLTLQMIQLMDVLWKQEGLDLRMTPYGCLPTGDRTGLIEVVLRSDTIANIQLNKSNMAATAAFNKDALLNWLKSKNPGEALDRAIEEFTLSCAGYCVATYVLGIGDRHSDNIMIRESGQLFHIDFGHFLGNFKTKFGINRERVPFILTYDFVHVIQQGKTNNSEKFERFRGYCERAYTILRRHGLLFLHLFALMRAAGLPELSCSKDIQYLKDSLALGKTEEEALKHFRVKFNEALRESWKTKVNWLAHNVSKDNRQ

Cytochrome P450 3A4 = Cytochrome P450 3A4 (Homo sapiens, UniProt P08684); test: Inhibition of CYP3A4 (unknown origin); format: ADME
Sequence of Cytochrome P450 3A4 (P08684 whole entry): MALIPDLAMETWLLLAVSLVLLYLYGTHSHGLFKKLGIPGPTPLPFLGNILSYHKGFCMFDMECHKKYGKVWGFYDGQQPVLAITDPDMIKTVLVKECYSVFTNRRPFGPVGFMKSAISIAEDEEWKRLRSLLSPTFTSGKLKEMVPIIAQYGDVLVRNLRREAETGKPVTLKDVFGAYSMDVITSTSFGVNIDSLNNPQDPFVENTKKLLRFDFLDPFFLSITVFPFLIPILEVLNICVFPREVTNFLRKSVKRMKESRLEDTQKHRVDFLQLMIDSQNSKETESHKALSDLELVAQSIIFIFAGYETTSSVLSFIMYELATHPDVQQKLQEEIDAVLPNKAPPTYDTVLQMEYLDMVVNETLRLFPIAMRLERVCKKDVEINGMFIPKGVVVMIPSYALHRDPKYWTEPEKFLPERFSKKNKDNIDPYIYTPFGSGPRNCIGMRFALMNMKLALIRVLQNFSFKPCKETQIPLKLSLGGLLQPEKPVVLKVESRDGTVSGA

[10] = target: Serine/threonine-protein kinase ATR (Homo sapiens, UniProt Q13535); test: Inhibition of ATR (unknown origin)
[11] = target: Serine/threonine-protein kinase mTOR (Homo sapiens, UniProt P42345); test: Inhibition of mTOR (unknown origin)
[12] = target: Phosphatidylinositol 4,5-bisphosphate 3-kinase catalytic subunit alpha isoform (Homo sapiens, UniProt P42336); test: Inhibition of PI-3K alpha (unknown origin)
[13] = target: Phosphatidylinositol 4,5-bisphosphate 3-kinase catalytic subunit beta isoform (Homo sapiens, UniProt P42338); test: Inhibition of PI-3K beta (unknown origin)
[14] = target: T1, DNA-dependent protein kinase catalytic subunit; test: Inhibition of DNA-PK (unknown origin)
[15] = target: Voltage-gated inwardly rectifying potassium channel KCNH2 (Homo sapiens, UniProt Q12809); test: Inhibition of human ERG expressed in cisapride treated CHO cells by Ion Works assay
HeLa [16] = test: Antiproliferative activity against human HeLa cells assessed as cell survival ratio at 0.5 uM treated 1 hr before 2Gy ionizing radiation measured after 6 to 8 days by DMR clonogenic assay; format: functional
Procedure, shortened: (§1)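 HeLa cells seeded in 6-well dishes, incubated overnight at 37 °C/5% CO2, pre-treated 1 h with vehicle or inhibitor (0.1 or 0.5 μM), then given 2 Gy X-ray IR and held overnight. Medium then replaced without compound and culture continued 6-8 days. Colonies Giemsa-stained and counted automatically. DMR = % survival (vehicle, 2 Gy) / % survival (compound, 2 Gy).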

HeLa [17] = test: Antiproliferative activity against human HeLa cells assessed as cell survival ratio at 0.1 uM treated 1 hr before 2Gy ionizing radiation measured after 6 to 8 days by DMR clonogenic assay; format: functional; procedure, shortened: as §1
[18] = target: T1, DNA-dependent protein kinase catalytic subunit; test: Inhibition of human DNA-PK using GST-tagged p53N66 as substrate after 1 hr by ELISA-based chemiluminiscence assay

CCN1CCN(CC(=O)Nc2ccc(-c3cccc4c(=O)cc(N5CCOCC5)oc34)c3sc4ccccc4c23)CC1
IC50 (Cytochrome P450 2C19): > 10000 nM
IC50 (Cytochrome P450 2D6): > 10000 nM
IC50 [1]: 590 nM
fraction unbound [2]: 0.036
logD [3]: 3.05
solubility [4]: 161 µM (≈ 93.8 µg/mL)
EC50 [5]: 136 nM
IC50 (Cytochrome P450 1A2): > 10000 nM
IC50 (Cytochrome P450 2C9): > 10000 nM
IC50 [6]: > 10000 nM
IC50 (HeLa [7]): > 25000 nM
inhibition [8]: 44%
IC50 [9]: < 0.1 nM
IC50 (Cytochrome P450 3A4): > 10000 nM
IC50 [10]: > 10000 nM
IC50 [11]: 10000 nM
IC50 [12]: 4 nM
IC50 [13]: 0.5 nM

O=c1cc(N2CCOCC2)oc2c(-c3cccc4c3sc3ccccc34)cccc12
IC50 [14]: 40 nM
IC50 [1]: 220 nM
fraction unbound [2]: 0.0004
logD [3]: > 4.3
IC50 [15]: 14000 nM
solubility [4]: < 0.2 µM
EC50 [5]: 212 nM
IC50 [6]: > 10000 nM
IC50 [9]: 30 nM
IC50 [10]: > 10000 nM
Ratio (HeLa [16]): 2.8
IC50 [11]: 2400 nM
Ratio (HeLa [17]): 2.2
IC50 [18]: 42 nM
IC50 [13]: 16 nM

O=C(CN1CCN(CCO)CC1)Nc1ccc(-c2cccc3c(=O)cc(N4CCOCC4)oc23)c2sc3ccccc3c12
IC50 (Cytochrome P450 2C19): > 10000 nM
IC50 (Cytochrome P450 2D6): > 10000 nM
fraction unbound [2]: 0.098
logD [3]: 2.7
IC50 [15]: > 30000 nM
solubility [4]: 154 µM (≈ 92.2 µg/mL)
EC50 [5]: 109 nM
IC50 (Cytochrome P450 1A2): > 10000 nM
IC50 (Cytochrome P450 2C9): > 10000 nM
IC50 (Cytochrome P450 3A4): > 10000 nM
Ratio (HeLa [16]): 8.4
Ratio (HeLa [17]): 2
IC50 [18]: 5 nM
